The target of data set [1] is T1, C-X-C chemokine receptor type 3 (Homo sapiens, UniProt P49682).
T1 sequence (P49682 whole entry): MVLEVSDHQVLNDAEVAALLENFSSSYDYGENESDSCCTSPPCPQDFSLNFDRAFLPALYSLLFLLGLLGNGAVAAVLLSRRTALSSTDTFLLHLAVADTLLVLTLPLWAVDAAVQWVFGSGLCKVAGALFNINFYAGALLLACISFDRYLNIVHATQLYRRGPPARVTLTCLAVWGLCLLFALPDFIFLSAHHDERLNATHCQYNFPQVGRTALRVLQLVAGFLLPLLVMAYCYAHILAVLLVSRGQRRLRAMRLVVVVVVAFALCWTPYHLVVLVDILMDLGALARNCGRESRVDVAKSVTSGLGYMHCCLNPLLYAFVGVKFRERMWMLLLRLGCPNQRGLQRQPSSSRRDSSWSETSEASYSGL
As to the kind of experiment: Displacement of [125I]I-TAC from human CXCR3 expressed in CHO cells by scintillation proximity assay. In kind it is cell-based. The essentials: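 Membranes came from CHO cells transfected with human CXCR3. Serial dilutions of inhibitor were incubated for 2 h at room temperature with 125I-labelled I-TAC (CXCL11), the membranes and WGA-coated PVT beads. Binding was read by scintillation proximity.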

For data set [2], the target named is T1, C-X-C chemokine receptor type 3. In words: Antagonist activity at human CXCR3 expressed in L1.2 cells assessed as inhibition of I-TAC-induced Ca2+ mobilization by FLIPR assay. The class given is functional, cell-based. An outline of the steps:
(§1)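 CXCR3-transfected L1.2 mouse pre-B cells were loaded with Fluo-4 and washed. They were pre-incubated with inhibitor for 2 h at room temperature, then stimulated with I-TAC. The transient rise in intracellular Ca2+ was read on a FLIPR.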

The nature of data set [3]: Solubility in pH 6.8 buffer. In kind it is physicochemical.
The target of a further data set is Cytochrome P450 1A2 (Homo sapiens, UniProt P05177). As to the kind of experiment: Inhibition of CYP1A2. The class given is ADME.
A further data set concerns the target Cytochrome P450 3A4 (Homo sapiens, UniProt P08684). As to the kind of experiment: Inhibition of CYP3A4. The class given is ADME.
Another data set deals with D(3) dopamine receptor (Homo sapiens, UniProt P35462). As to the kind of experiment: Inhibition of dopamine D3 receptor.
The next data set has as its target Cytochrome P450 2C19 (Homo sapiens, UniProt P33261). As to the kind of experiment: Inhibition of CYP2C19. The class given is ADME.
Another data set deals with Cytochrome P450 2C9 (Homo sapiens, UniProt P11712). In words: Inhibition of CYP2C9. In kind it is ADME.
In data set [4] the target is Voltage-gated inwardly rectifying potassium channel KCNH2 (Homo sapiens, UniProt Q12809). As to the kind of experiment: Inhibition of human ERG.
The nature of data set [5]: Solubility in pH 1.0 buffer. The class given is physicochemical.
Data set [6] in a line: Fraction unbound in human. The class given is ADME, organism-based. The note with it: in vivo.
Data set [7] concerns the target Alpha-2A adrenergic receptor (Homo sapiens, UniProt P08913). As to the kind of experiment: Inhibition of adrenergic alpha2A receptor.
Data set [8] concerns the target 5-hydroxytryptamine receptor 2B (Homo sapiens, UniProt P41595). As to the kind of experiment: Inhibition of 5HT2B receptor.
A further data set addresses Cytochrome P450 2D6 (Homo sapiens, UniProt P10635). In words: Inhibition of CYP2D6. The class given is ADME.
In the next data set the target is D(1A) dopamine receptor (Homo sapiens, UniProt P21728). In words: Inhibition of dopamine D1 receptor.
For data set [9], the target named is 5-hydroxytryptamine receptor 1A (Homo sapiens, UniProt P08908). In words: Inhibition of 5HT1A receptor.
In data set [10] the target is Beta-1 adrenergic receptor (Homo sapiens, UniProt P08588). As to the kind of experiment: Inhibition of adrenergic beta-1 receptor.
Data set [11] addresses 5-hydroxytryptamine receptor 7 (Homo sapiens, UniProt P34969). In words: Inhibition of 5HT7 receptor.
A short description of data set [12]: Inhibition of adrenergic alpha1 receptor.
In data set [13] the target is T2, C-X-C chemokine receptor type 3 (Mus musculus, UniProt O88410). In words: Displacement of [125I]I-TAC from mouse CXCR3 expressed in CHO cells by scintillation proximity assay. In kind it is cell-based.
Another data set deals with D(4) dopamine receptor (Homo sapiens, UniProt P21917). As to the kind of experiment: Inhibition of dopamine D4.4 receptor.
For data set [14], the target named is T2, C-X-C chemokine receptor type 3. In words: Antagonist activity at mouse CXCR3 expressed in L1.2 cells assessed as inhibition of I-TAC-induced Ca2+ mobilization by FLIPR assay. In kind it is functional, cell-based. An outline of the steps: as §1
Data set [15] addresses Alpha-2C adrenergic receptor (Homo sapiens, UniProt P18825). As to the kind of experiment: Inhibition of adrenergic Alpha-2C receptor.
Data set [16] has as its target 5-hydroxytryptamine receptor 6 (Homo sapiens, UniProt P50406). As to the kind of experiment: Inhibition of 5HT6 receptor.
Data set [17] has as its target 5-hydroxytryptamine receptor 2A (Homo sapiens, UniProt P28223). As to the kind of experiment: Inhibition of 5HT2A receptor.
For a further data set, the target named is D(2) dopamine receptor (Homo sapiens, UniProt P14416). As to the kind of experiment: Inhibition of dopamine D2 receptor.
For data set [18], the target named is 5-hydroxytryptamine receptor 2C (Homo sapiens, UniProt P28335). In words: Inhibition of 5HT2C receptor.
Data set [19] is described as follows: Fraction unbound in rat. The class given is ADME, organism-based. The note with it: in vivo.
Data set [20] can be described thus: Lipophilicity, log P of the compound. In kind it is physicochemical. As to conditions: octanol/water.

pIC50: −log10 of the molar value. Values after ≈ are worked out from the molar mass of the structure shown.

Chain of Alpha-2A adrenergic receptor (P08913 whole entry): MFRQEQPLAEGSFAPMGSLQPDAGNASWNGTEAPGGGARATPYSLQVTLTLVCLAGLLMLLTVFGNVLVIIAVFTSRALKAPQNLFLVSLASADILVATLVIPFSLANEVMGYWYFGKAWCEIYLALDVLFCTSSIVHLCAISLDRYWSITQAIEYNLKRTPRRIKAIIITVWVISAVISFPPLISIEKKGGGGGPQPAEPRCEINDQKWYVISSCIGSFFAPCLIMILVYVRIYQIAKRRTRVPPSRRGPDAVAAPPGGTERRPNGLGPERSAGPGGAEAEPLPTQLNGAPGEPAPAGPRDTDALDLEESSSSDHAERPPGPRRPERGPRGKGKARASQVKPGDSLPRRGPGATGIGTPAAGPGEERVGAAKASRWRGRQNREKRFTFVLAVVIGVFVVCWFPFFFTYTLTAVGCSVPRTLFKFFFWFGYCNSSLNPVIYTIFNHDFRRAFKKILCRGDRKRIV
Chain of 5-hydroxytryptamine receptor 6 (P50406 whole entry): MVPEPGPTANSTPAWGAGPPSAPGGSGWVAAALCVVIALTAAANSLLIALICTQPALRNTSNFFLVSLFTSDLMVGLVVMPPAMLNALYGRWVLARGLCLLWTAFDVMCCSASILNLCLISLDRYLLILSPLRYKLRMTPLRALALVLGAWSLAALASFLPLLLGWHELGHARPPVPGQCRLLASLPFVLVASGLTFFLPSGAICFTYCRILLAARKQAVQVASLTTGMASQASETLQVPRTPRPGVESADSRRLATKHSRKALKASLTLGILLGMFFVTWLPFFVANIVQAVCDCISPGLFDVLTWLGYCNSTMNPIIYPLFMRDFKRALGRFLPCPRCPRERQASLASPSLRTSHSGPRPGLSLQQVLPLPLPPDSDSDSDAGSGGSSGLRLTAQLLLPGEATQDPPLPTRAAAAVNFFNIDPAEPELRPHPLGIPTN
Chain of 5-hydroxytryptamine receptor 7 (P34969 whole entry): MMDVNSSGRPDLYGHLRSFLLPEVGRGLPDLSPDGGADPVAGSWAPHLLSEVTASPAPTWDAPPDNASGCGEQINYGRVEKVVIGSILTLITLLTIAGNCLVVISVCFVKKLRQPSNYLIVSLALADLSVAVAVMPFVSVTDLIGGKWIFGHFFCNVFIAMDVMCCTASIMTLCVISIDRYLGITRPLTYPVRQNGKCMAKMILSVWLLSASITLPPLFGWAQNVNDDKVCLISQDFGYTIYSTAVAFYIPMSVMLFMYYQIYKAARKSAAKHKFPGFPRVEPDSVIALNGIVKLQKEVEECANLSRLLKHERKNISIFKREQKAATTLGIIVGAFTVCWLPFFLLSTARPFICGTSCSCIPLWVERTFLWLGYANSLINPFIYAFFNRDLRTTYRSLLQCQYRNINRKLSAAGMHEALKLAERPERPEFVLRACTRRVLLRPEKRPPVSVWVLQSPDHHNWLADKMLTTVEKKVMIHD
T2 sequence (O88410 whole entry): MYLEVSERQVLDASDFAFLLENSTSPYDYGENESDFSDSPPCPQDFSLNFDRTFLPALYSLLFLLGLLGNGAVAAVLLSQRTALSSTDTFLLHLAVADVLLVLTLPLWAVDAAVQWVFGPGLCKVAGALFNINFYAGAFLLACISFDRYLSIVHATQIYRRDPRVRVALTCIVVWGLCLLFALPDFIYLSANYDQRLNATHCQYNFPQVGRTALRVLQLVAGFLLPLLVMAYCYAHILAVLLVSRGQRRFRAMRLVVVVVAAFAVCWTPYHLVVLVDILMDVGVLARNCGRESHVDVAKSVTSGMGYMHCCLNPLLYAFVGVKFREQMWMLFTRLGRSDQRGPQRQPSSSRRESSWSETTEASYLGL
Chain of 5-hydroxytryptamine receptor 2B (P41595 whole entry): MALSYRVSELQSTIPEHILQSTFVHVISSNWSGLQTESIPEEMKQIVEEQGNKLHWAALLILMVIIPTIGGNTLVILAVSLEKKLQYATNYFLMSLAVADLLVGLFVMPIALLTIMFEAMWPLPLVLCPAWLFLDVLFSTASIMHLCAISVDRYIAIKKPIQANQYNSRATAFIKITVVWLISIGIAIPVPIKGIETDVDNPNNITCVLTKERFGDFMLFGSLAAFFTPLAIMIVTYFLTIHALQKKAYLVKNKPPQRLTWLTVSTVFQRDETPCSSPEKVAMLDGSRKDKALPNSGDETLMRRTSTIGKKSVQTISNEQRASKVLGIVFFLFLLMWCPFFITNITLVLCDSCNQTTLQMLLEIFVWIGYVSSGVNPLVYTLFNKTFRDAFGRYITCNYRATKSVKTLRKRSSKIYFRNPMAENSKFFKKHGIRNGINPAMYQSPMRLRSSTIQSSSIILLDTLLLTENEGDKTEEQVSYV
Chain of Beta-1 adrenergic receptor (P08588 whole entry): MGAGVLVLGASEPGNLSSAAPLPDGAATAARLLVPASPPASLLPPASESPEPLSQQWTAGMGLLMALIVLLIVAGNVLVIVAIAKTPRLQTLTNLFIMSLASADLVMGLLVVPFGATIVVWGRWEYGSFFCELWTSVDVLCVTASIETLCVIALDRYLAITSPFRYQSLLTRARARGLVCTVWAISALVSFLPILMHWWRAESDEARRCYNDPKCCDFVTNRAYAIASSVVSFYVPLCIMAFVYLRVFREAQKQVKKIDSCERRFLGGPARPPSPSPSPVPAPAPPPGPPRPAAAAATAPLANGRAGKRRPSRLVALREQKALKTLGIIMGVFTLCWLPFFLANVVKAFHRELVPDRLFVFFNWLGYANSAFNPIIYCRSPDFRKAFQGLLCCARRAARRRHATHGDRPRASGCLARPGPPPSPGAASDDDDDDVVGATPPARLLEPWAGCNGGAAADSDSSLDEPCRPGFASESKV
Chain of D(3) dopamine receptor (P35462 whole entry): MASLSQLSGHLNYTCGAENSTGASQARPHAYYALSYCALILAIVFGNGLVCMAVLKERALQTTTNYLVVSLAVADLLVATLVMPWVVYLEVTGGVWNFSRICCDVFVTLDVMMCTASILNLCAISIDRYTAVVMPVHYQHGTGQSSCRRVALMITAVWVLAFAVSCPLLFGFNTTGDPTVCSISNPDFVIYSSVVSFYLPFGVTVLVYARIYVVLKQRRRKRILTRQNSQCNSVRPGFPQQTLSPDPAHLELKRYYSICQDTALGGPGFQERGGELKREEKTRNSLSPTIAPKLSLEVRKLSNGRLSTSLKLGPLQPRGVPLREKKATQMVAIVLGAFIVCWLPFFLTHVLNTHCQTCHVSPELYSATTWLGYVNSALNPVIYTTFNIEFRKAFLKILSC
Chain of 5-hydroxytryptamine receptor 2C (P28335 whole entry): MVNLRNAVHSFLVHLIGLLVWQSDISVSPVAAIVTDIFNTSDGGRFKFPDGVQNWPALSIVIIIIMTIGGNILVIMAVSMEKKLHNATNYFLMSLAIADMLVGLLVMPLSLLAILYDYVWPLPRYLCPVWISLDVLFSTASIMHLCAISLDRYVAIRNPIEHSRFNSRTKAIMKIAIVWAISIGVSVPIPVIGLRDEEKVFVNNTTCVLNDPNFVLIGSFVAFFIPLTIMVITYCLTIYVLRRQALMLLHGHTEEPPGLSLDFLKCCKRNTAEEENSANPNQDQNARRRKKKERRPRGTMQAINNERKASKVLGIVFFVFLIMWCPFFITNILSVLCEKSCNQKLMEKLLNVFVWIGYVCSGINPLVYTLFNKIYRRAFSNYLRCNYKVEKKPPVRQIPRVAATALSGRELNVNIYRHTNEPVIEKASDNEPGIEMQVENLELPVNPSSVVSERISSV
Chain of D(2) dopamine receptor (P14416 whole entry): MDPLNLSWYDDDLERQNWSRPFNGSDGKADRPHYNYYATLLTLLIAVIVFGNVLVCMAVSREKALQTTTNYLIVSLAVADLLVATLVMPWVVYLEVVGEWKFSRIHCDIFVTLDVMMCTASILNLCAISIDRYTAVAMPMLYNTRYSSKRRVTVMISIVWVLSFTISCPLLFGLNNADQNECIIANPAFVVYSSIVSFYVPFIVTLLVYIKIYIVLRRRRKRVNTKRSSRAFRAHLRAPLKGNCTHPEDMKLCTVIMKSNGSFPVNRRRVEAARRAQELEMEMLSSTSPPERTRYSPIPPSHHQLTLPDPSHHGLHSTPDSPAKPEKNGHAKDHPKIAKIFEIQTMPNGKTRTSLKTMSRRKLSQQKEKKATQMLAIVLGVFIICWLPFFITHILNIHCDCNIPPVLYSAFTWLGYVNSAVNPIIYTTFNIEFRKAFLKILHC
Chain of D(4) dopamine receptor (P21917 whole entry): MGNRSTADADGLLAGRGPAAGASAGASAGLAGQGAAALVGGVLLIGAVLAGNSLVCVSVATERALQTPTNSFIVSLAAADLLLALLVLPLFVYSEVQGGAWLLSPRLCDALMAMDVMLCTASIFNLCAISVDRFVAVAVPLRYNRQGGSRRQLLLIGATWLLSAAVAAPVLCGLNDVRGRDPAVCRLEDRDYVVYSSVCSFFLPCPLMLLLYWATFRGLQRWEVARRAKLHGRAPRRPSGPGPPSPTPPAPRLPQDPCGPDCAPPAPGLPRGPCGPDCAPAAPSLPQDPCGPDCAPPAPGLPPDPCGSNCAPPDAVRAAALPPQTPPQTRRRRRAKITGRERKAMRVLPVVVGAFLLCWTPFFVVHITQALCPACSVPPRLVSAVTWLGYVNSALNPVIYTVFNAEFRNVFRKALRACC
Chain of D(1A) dopamine receptor (P21728 whole entry): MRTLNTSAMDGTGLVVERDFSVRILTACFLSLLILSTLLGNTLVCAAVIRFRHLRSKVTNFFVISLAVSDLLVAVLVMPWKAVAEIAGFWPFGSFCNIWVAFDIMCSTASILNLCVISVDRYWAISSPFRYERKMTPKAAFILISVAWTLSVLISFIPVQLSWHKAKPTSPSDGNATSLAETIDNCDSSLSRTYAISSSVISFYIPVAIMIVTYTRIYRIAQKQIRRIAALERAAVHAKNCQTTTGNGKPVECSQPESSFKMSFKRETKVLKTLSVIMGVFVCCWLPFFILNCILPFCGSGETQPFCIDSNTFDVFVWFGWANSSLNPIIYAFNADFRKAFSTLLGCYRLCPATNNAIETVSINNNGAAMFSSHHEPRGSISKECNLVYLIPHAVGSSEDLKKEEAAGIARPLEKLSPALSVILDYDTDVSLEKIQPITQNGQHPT

For `CCN(CC)C(=O)[C@@H]1C=C2c3cccc4[nH]cc(c34)C[C@H]2N(C(=O)Nc2ccncc2)C1`, the pIC50 in data set [1] is 5.70; in data set [2], 5.17.
Turning to `CCN(CC)C[C@@H]1C=C2c3cccc4[nH]cc(c34)C[C@H]2N(C(=O)Nc2ccccc2)C1`, the pIC50 in data set [1] and in data set [2] was below 5.00 in each case.
Consider `CCN(CC)C(=O)[C@@H]1C=C2c3cccc4[nH]cc(c34)C[C@H]2N(C(=O)Nc2ccccc2)C1`, for which the solubility in data set [3] and in data set [5] was 5 µg/mL (≈ 11.7 µM) each time. The pIC50 at Cytochrome P450 1A2 is below 5.00; at Cytochrome P450 3A4 it was below 5.00; on D(3) dopamine receptor, 6.18; against Cytochrome P450 2C19 it was below 5.00; against Cytochrome P450 2C9 it was below 5.00; in [4], below 4.52. Further, the negative-log IC50 (pIC50) was 5.71 in data set [7]; 7.27 in data set [1]; 5.61 in data set [8]; below 5.00 on Cytochrome P450 2D6; 5.31 on D(1A) dopamine receptor; 5.44 in data set [9]. The pIC50 was 5.24 in data set [10]; below 5.00 in data set [11]; 7.74 in data set [2]; 5.39 in [12]; 6.70 in data set [13]; 5.58 against D(4) dopamine receptor. In addition, the pIC50 was 7.52 in [14]; 6.67 in [15]; 5.02 in data set [16]; 6.12 in [17]; 5.80 against D(2) dopamine receptor; below 5.00 in [18]. In addition, the fraction unbound in data set [6] amounted to 0.01; in data set [19], 0.02. Further, the lipophilicity (logP) in data set [20] turned out to be 4.2.
On to `CCN(CC)C(=O)[C@@H]1C=C2c3cccc4c3c(cn4Cc3ccccc3)C[C@H]2N(C(=O)Nc2ccccc2)C1`, for which the pIC50 in data set [1] is 6.23; in data set [2], 6.29.
Take `CCN(CC)C(=O)[C@@H]1C=C2c3cccc4c3c(cn4C)C[C@H]2N(C(=O)Nc2ccccc2)C1`: the pIC50 is 6.66 in data set [1] and 7.22 in data set [2].
In the same order, the values of `CCN(CC)C(=O)[C@@H]1C=C2c3cccc4[nH]cc(c34)C[C@H]2N(C(=O)Nc2ccc(C)cc2)C1` are 6.50 and 7.00.
Take `CCN(CC)C(=O)[C@@H]1C=C2c3cccc4[nH]cc(c34)C[C@H]2N(C(=O)Nc2ccccc2C)C1`: the pIC50 is 6.84 in [1] and 7.55 in data set [2].
As for `CCN(CC)C(=O)[C@@H]1CC2c3cccc4[nH]cc(c34)C[C@H]2N(C(=O)Nc2ccccc2)C1` (some centres not stated), the pIC50 in data set [1] was 5.28; in data set [2] it was 5.71.
For the molecule `CCN(CC)C(=O)[C@@H]1C=C2c3cccc4[nH]cc(c34)C[C@H]2N(C(=O)Nc2ccccn2)C1`, the negative-log IC50 (pIC50) in [1] was 6.37; in [2], 7.21.
The molecule `CCN(CC)C(=O)[C@H]1C=C2c3cccc4[nH]cc(c34)C[C@H]2N(C(=O)Nc2ccccc2)C1` had a pIC50 in [1] below 5.00.
As to `CCN(CC)C(=O)[C@@H]1C=C2c3cccc4[nH]cc(c34)C[C@H]2N(C(=O)Nc2cccnc2)C1`, the values for the pIC50 in [1] and in data set [2] were 6.55 and 7.17, respectively.
With `CCN(CC)C(=O)[C@@H]1C=C2c3cccc4[nH]cc(c34)C[C@H]2N(C(=O)Oc2ccccc2)C1`, the negative logarithm of the IC50 (pIC50) in data set [1] was 6.10; in data set [2], 6.09.
On to `CCN(CC)C(=O)[C@@H]1C=C2c3cccc4[nH]cc(c34)C[C@H]2N(C(=O)N(C)c2ccccc2)C1`, for which the pIC50 in [1] and in data set [2] was below 5.00 each time.
With `CCN(CC)C(=O)[C@@H]1C=C2c3cccc4[nH]cc(c34)C[C@H]2N(C(=O)NC2CCCCC2)C1`, the pIC50 in data set [1] is 6.75; in [2] it was 7.11.
As to `CCN(CC)C(=O)[C@@H]1C=C2c3cccc4[nH]cc(c34)C[C@H]2N(C(=O)Nc2cc(OC)c(OC)c(OC)c2)C1`, the values for the pIC50 in data set [1] and in [2] were 5.52 and 6.25, respectively.
Take `CCN(CC)C(=O)[C@@H]1C=C2c3cccc4[nH]cc(c34)C[C@H]2N(C(=O)Nc2cccc(C)c2)C1`: the negative-log IC50 (pIC50) in data set [1] was 6.64; in data set [2], 7.35.
`CCN(CC)C(=O)[C@@H]1C=C2c3cccc4[nH]cc(c34)C[C@H]2NC1`: the pIC50 at D(3) dopamine receptor is below 5.00; in data set [7] it was below 5.00; in [1], below 5.00; in [8] it was 7.27; against D(1A) dopamine receptor, below 5.00; in [10], below 5.00. The pIC50 is 6.84 in [11]; below 5.00 in [12]; below 5.00 on D(4) dopamine receptor; below 5.00 in [15]; 7.80 in data set [16]; 8.22 in data set [17]. The pIC50 at D(2) dopamine receptor is below 5.00; in data set [18], 5.89.

Source of the values: ChEMBL document CHEMBL1154177, “Special ergolines are highly selective, potent antagonists of the chemokine receptor CXCR3: discovery, characterization and preliminary SAR of a promising lead” (Bioorg Med Chem Lett, 2009).
